Assay outcomes as filed in PubChem.
Rows were chosen to be rich in hits. Some 2.6% of all compounds tested hit in one or more screens of this group.
SENP8 block-1: SENP8 (human) protease inhibition; Q96LD8; recombinant SENP8, Nedd8 substrate fluorescence; inhibition, % at 20 µM; 360,000 tested, 0.64% active; in the data active = inhibition mostly above about 40%, no sharp cut-off; inactive = mostly below about 27%
Target sequence (Q96LD8 whole entry, looked up): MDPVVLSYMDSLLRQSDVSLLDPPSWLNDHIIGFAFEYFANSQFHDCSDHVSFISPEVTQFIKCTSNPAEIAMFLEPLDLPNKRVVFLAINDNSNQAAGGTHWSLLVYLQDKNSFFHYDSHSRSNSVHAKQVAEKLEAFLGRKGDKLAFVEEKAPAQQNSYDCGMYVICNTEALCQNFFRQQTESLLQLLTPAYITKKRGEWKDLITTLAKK
SENP1 FRET inh: SENP1 (human) catalytic domain inhibition. Q9P0U3. inhibition, % at 10 µM. 360,000 tested, 0.21% active. recombinant SENP1 catalytic domain, CyPet-SUMO1-YPet FRET cleavage;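 active = inhibition at least 30% at 10 µM, raw YFP signal under a set limit, fluorescence ratio 0.5 to 1.5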;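 note: 0% = enzyme with DMSO and 100% = no enzyme wells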
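Test system: recombinant human SENP1 catalytic domain, His6-tagged / Medium: pH 8 Tris buffer with EDTA, NaCl, BME, BSA, NP40, catalase / Also added: SUMO1 FRET substrate flanked by Cypet and Ypet, 25 nM / Times: 50 min reaction at room temperature / Signal: FRET, CFP and YFP emission / Control set: no-enzyme low control and enzyme-plus-DMSO high control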
SENP7 inh: SENP7 protease inhibition; 330,000 tested, 1.5% active; inhibition, % at 5 µM; recombinant SENP7, Z-RLRGG-aminoluciferin luminescence, 40 min; Q9BQF6;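 active = inhibition above about 50% at the single test dose, limit read from the data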;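 note: plate controls were DMSO with enzyme for no effect and no enzyme buffer wells for full effect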
Platelet DG rel: modulates dense granule release in human platelets; inhibition, %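 (compounds screened at 7.5 µM in platelet-rich plasma)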; 300,000 tested, 0.22% active; human platelet-rich plasma, SFLLRN dense granule ATP release, luminescence; AID 1663;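 active = mean replicate score, as percent of positive control, at or above 50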
SENP8 block-2: SENP8 protease inhibition; Q96LD8; purified SENP8, Z-RLRGG-aminoluciferin cleavage, luminescence; inhibition, % at 10 µM; 330,000 tested, 1.2% active; AID 2540; in the data active = inhibition above about 50%
SENP6 inh: inhibitors of human SENP6 protease; Recombinant SENP6 catalytic domain, aminoluciferin luminescence; inhibition, % at 10 µM; 330,000 tested, 1.8% active; AID 2599;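 active = inhibition above about 50% at the single tested dose, limit read from the data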;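 note: plate controls were DMSO wells with enzyme for no effect and DMSO wells lacking enzyme for full effect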
SENP8 conf: confirmation of human SENP8 protease inhibitors. AID 488912. shares compounds with SENP7 inh. 6,200 tested, 40% active. inhibition, % at 12.5 µM. Recombinant SENP8, Z-RLRGG-aminoluciferin luminescence, 60 min;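 active = mean inhibition across replicates above about 50%, limit read from the data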
SENP6 confirm: confirmation of human SENP6 protease inhibitors | shares compounds with SENP7 inh | recombinant SENP6, Z-RLRGG-aminoluciferin luminescence | inhibition, % at 12.5 µM | 6,200 tested, 58% active | AID 488915
SENP7 confirm: human SENP7 inhibition, confirmed | 6,200 tested, 69% active | inhibition, % at 12.5 µM | shares compounds with SENP7 inh | recombinant SENP7, Z-RLRGG-aminoluciferin luminescence, 40 min
Casp3 SENP sel: caspase-3 inhibition (SENP selectivity assay). inhibition, % at 12.5 µM. 6,200 tested, 60% active. shares compounds with SENP7 inh. purified caspase-3, Z-DEVD-aminoluciferin luminescence, 60 min. AID 488918;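 active = mean inhibition above about 50%, limit read from the data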;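 note: plate controls were enzyme with DMSO for no effect and wells without caspase-3 for full effect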
Target sequence (P42574 28-227 limits assumed): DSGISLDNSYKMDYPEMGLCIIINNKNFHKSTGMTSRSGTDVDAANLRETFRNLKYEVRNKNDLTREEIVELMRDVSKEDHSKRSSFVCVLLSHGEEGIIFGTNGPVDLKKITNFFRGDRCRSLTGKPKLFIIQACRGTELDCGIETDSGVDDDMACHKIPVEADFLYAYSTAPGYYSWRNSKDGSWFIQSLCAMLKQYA
Luc interf: counter-screen for SENP inhibitors: luminescence interference; inhibition, % at 12.5 µM; shares compounds with SENP7 inh; Pre-incubated SENP8/Z-RLRGG-aminoluciferin, luciferase luminescence interference; 6,200 tested, 39% active; AID 488919;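 active = mean inhibition above about 50% when retested at one dose, limit read from the data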;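 note: plate controls were DMSO wells with completed reaction for no effect and substrate without enzyme for full effect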
Numbers without * were called inactive; . = no result given.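 Rule for the calls, unless noted: active = mean inhibition above about 50% in the one-dose retest (limit read from the data); inactive = the rest.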

SMILES	SENP8 block-1	SENP1 FRET inh	SENP7 inh	Platelet DG rel	SENP8 block-2	SENP6 inh	SENP8 conf	SENP6 confirm	SENP7 confirm	Casp3 SENP sel	Luc interf
Fc1cccc(/C=N/N=C/c2cccc(F)c2)c1	4	2	38	-22	15	31	.	.	.	.	.
CC(C)C(=O)N1CCC1(C)C(=O)NS(=O)(=O)c1cccs1 (stereo not given)	14	1	.	.	.	.	.	.	.	.	.
Brc1ccccc1-c1nnc(-c2cccnc2)o1	9	1	5	4	-8	11	.	.	.	.	.
Cc1cc(C)cc(NC2=C(N)C(=O)c3ccccc3C2=O)c1	48*	-4	11	2	29	70*	-3	6	2	5	-6
Cc1c(NC(=O)c2ccccc2N)cccc1C(=O)O	-100	3	71*	-2	46	56*	74*	68*	89*	25	39
O=C(O)c1ccc(OC2CSC2)cc1	22	-1	-1	-3	40	52*	55*	54*	26	13	38
CCCn1nnnc1COc1ccc(C(N)=O)cc1	23	0	-6	22	-3	-18	.	.	.	.	.
CCN(CC)C(=O)Cn1c(=O)n(-c2ccccc2)c(=O)c2sccc21	17	1	-1	18	3	10	.	.	.	.	.
Nc1ccc2nc(-c3ccccn3)[nH]c2c1	-406	-36	52*	10	38	52*	42	51*	79*	82*	49
CC(N=Cc1ccccc1O)c1ccccc1 (stereo not given)	14	-3	-1	-6	-11	-7	.	.	.	.	.
Cc1ccc(C(=O)Nc2cccc(C(=O)O)c2)cc1	.	.	99*	22	95*	92*	99*	100*	103*	96*	98*
O=C(/C=C/Nc1ccc(F)cc1F)c1ccco1	-168	-43	90*	53*	87*	87*	91*	97*	101*	96*	85*
COc1ccc(NC(=O)c2ccc3c(c2)OCO3)cc1	13	-1	60*	0	62*	68*	63*	61*	87*	88*	72*
O=C(NCCc1ccc(F)cc1)c1ccc(S(=O)(=O)N2CCCC2)cc1	8	4	-15	.	-4	-15	.	.	.	.	.
CCCNC(=O)C1(C)CCCN(C(=O)c2cc(F)cc(F)c2)C1 (stereo not given)	13	3	.	.	.	.	.	.	.	.	.
COC(=O)CCc1c(C)c(C(=O)c2ccc(F)cc2)c2ccccn12	3	-3	-7	3	1	-15	.	.	.	.	.
COC(=O)CCc1c(C)c(C(=O)c2cc(F)c(F)c(F)c2F)c2ccccn12	-30	-62	4	-2	28	77*	8	7	-9	-3	-3
Cn1c(SCc2ccccc2Cl)nc2ccccc21	39	2	67*	-23	75*	86*	-22	77*	95*	67*	66*
Cc1c(C(=O)Nc2ccc(N3CCOCC3)cc2)oc2ccccc12	13	0	67*	1	32	70*	12	59*	62*	54*	11
COC(=O)c1cccc(NC(=O)c2ccccc2)c1	13	3	0	-1	-9	-4	.	.	.	.	.
CCn1c(/N=C/c2c[nH]c3ccccc23)nc2ccccc21	13	-4	44	10	53*	72*	69*	71*	92*	34	79*
Fc1ccc(-c2nc3n(n2)Cc2ccccc2-3)cc1	19	1	99*	.	95*	100*	93*	98*	102*	98*	64*
O=C(Nc1ccccc1)c1ccc(CSc2ccccn2)cc1	16	1	98*	25	93*	97*	87*	98*	103*	96*	7
O=C(NCc1ccc(F)cc1)C(c1ccco1)N(C(=O)c1csnn1)c1ccccc1 (stereo not given)	-4	1	0	-39	4	17	.	.	.	.	.
O=C(O)c1ccc(N/N=C2/CCCc3ccccc32)cc1	-19	2	17	7	48	71*	71*	68*	84*	73*	58*
SMILES	SENP8 block-1	SENP1 FRET inh	SENP7 inh	Platelet DG rel	SENP8 block-2	SENP6 inh	SENP8 conf	SENP6 confirm	SENP7 confirm	Casp3 SENP sel	Luc interf
CN(C)C(=O)c1c(NC(=O)c2ccco2)sc2c1CCCCC2	-26	-3	7	9	7	4	.	.	.	.	.
N/C(=N\OC(=O)c1ccccc1Br)c1cccc([N+](=O)[O-])c1	24	2	82*	-2	66*	85*	59*	52*	83*	51*	66*
c1ccc(Nc2nc3ccccc3o2)cc1	10	-2	97*	5	90*	97*	10	97*	-1	93*	94*
CC(=O)c1sc(NC(=O)c2cnc(Cl)c(Cl)c2)nc1C	-28	5	66*	12	77*	84*	12	54*	28	91*	82*
COc1ccc(C(=O)Nc2nc3c(s2)Cc2cc(OC)ccc2-3)cc1	-59	-38	93*	6	90*	82*	29	68*	50*	19	4
COC(=O)c1ccc2nc(-c3ccco3)c(Cc3ccc(OC)cc3C)n2c1	-94	-13	.	.	.	.	.	.	.	.	.
Cc1cc(C)c2c(c1)C(=O)/C(=C/c1ccc(C(=O)O)cc1)CC2	10	3	5	8	75*	92*	62*	51*	53*	58*	19
COc1cc(/C=N/N2CCOCC2)ccc1OC(=O)c1ccco1	-2	1	70*	19	40	60*	60*	57*	88*	67*	77*
N#CC(CCc1ccc([N+](=O)[O-])cc1)(CCc1ccc([N+](=O)[O-])cc1)C(N)=O	-1	-11	.	.	.	.	.	.	.	.	.
C(/C=C/c1ccccn1)=C\c1ccccc1	-402	-2	88*	11	80*	87*	25	66*	90*	66*	52*
CCOc1ccc(N(CC(=O)NCc2ccccc2OC)S(C)(=O)=O)cc1	12	0	6	0	1	10	.	.	.	.	.
